Published values of several laboratories.
Each line is one published result; the experiments were not run side by side.
Target: Insulin-like growth factor 1 receptor (IGF1R, Homo sapiens, UniProt P08069)

| SMILES | test | conditions | remaining binding [%] |
| --- | --- | --- | --- |
| C[C@@H]1CN(c2ccc3ncc(-c4ccc5[nH]nc(C6CC6)c5c4)n3n2)C[C@H](C)O1 | binding, competition with immobilised ligand | 0.5 µM | 100 |
| Cc1cc(NC(=O)c2cccc(S(F)(F)(F)(F)F)c2)cc(-n2ccn3nc(-c4cccnc4)cc23)c1 | cell-free assay, competition with immobilised ligand | 1 µM | 100 |
| c1cnn2ncc(-c3ccnc(N4CCC45COC5)n3)c2c1 | binding | 1 µM | 97 |
| O=C(c1ccc(Nc2nccc(-c3cc4ccccc4s3)n2)cc1)N1CCC(N2CCCC2)CC1 | binding, competition with immobilised ligand | 1 µM | 100 |
| O=C(Nc1c[nH]nc1C(=O)NC1CCNCC1)c1cc(F)cc(F)c1 | binding, competition with immobilised ligand | 1 µM | 100 |
| O=C1NC(c2ccccn2)Sc2ccccc21 (stereo not shown) | cell-free assay, competition with immobilised ligand | 1 µM | 80 |
| CC1CCCN1c1nccc(-c2cnn3ncccc23)n1 (stereo not shown) | binding | 1 µM | 96 |
| C[C@@H](c1ccc(-n2cnc3c(N)ncnc32)cc1)N1CCc2nn(C)c(Cc3ccccc3)c2C1=O | binding, competition with immobilised ligand | 0.1 µM | 38 |
| COc1ncc2cc3ccccc3nc2c1C#N | cell-free assay, competition with immobilised ligand | 5 µM | 86 |
| CCS(=O)(=O)c1cc2cc(C[C@](O)(CC(C)(C)c3ccc(F)cc3C(N)=O)C(F)(F)F)[nH]c2cn1 | cell-free assay, competition with immobilised ligand | 1 µM | 100 |
| C[C@@H]1CCN(c2nccc(-c3cnn4ncccc34)n2)C1 | binding | 1 µM | 53 |
| Cc1nc(C2CCN(C(=O)c3ccc(OC(F)(F)F)cc3N)CC2)c2ncc(N3CCN(C)CC3)cc2n1 | cell-free assay, competition with immobilised ligand | 1 µM | 91 |
| COc1cnc(Nc2cccc(S(N)(=O)=O)c2)nc1N1CCN(c2ccccc2)CC1 | binding, competition with immobilised ligand | 1 µM | 100 |
| CC(C)(C)c1ccc(-c2nc(CBr)nn2-c2cccc(O)c2)cc1 | cell-free assay, competition with immobilised ligand | 10 µM | 95 |
| c1cncc(-c2cccc(Nc3nccc(NC4CCCCC4)n3)c2)c1 | binding, competition with immobilised ligand | 10 µM | 67 |
| CO[C@@H](C)c1c(Nc2ccc([C@H](N(C)C(=O)C3CCS(=O)(=O)CC3)C(F)(F)F)cc2)cnc2cc(Cl)nn12 | cell-free assay, competition with immobilised ligand | 1 µM | 100 |
| O=C(NCCCN1CCOCC1)c1ccc(Nc2ncc(Cl)c(-c3ccc(Cl)s3)n2)cc1 | binding, competition with immobilised ligand | 1 µM | 44 |
| CN(C)c1nccc(-c2cnn3ncccc23)n1 | binding | 1 µM | 100 |
| Cn1nc(C(=O)NCc2ccc(C(=O)O)cc2)cc1-c1ccc2[nH]ccc2c1 | cell-free assay, competition with immobilised ligand | 0.1 µM | 91 |
| C=CC(=O)N1CCC(C(=O)NCC(=O)N2CCN(c3nc(-c4cnc(N)nc4C(F)F)nc(N4CCOCC4)n3)CC2)CC1 | binding, competition with immobilised ligand | 1 µM | 100 |
| COc1ccc2c(c1)O[C@@H](c1ccc(OC)c(OC)c1)C[C@H]2NC(=O)C1(c2ccc3c(c2)OC(F)(F)O3)CC1 | cell-free assay, competition with immobilised ligand | 1 µM | 90 |
| CN(c1nccc(-c2cnn3ncccc23)n1)C1CC1 | binding | 1 µM | 93 |
| O=C(NCCCN1CCOCC1)c1ccc(Nc2nccc(-c3cc4ccccc4s3)n2)cc1 | binding, competition with immobilised ligand | 1 µM | 100 |
| N[C@@H]1CCN(c2nccc(-c3cnn4ncccc34)n2)C1 | binding | 1 µM | 99 |
| CCOCCn1cc(C(=O)Nc2ccc(-n3nc(-c4cccnc4)cc3C(F)(F)F)cn2)ccc1=O | cell-free assay, competition with immobilised ligand | 1 µM | 96 |
